# Only a selection was taken, and hits are over-represented in it overall.
# IDH1 R132H inh: inhibitors of human IDH1 R132H; 70,000 compounds, 0.18% hits; AID 624101; O75874; inhibition, % at 10 µM; IDH1 R132H reductase, diaphorase/resazurin fluorescence, 60 min; in the data active means inhibition above about 34%; inconclusive means no clear call, values can overlap the other calls; inactive means below about 11%
# GASC1 inh: KDM4C (human) demethylase inhibition. Q9H3R0. GST-KDM4C 2-372, H3K9me3 peptide, LANCE TR-FRET. inhibition, % at 12.5 µM. 96,000 compounds, 0.15% hits. AID 720574;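 active means mean replicate inhibition above about 25%, with at least 55% of replicates also reaching it, limit read from the data, passing the limit was not always enough; inconclusive means only one of those two conditions met; inactive means neither condition met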
# Target sequence (Q9H3R0 2-372 limits assumed): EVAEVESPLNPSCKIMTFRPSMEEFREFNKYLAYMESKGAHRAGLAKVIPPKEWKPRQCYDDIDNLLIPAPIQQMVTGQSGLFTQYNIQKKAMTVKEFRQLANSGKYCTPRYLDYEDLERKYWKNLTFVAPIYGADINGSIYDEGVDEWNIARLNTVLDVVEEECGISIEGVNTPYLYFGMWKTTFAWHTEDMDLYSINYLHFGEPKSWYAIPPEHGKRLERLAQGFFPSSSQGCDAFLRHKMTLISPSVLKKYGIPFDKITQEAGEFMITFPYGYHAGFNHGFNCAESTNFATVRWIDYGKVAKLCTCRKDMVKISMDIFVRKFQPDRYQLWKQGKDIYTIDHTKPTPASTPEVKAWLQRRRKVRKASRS
#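 System – N-terminal GST-fused human GASC-1 (KDM4C) fragment, residues 2-372 · Input – enzyme final amount 10 nM · Technique – LANCE TR-FRET, Eu antibody, ULight-streptavidin, EDTA, ex 340 nm, em 618/671 nm · Medium – HEPES buffer, pH 7.5, plus ascorbate · Incubation – enzyme reaction 30 min, then detection 60 min, both room temperature · Reagent – H3K9me3 peptide with Fe(II)/2OG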
# T cruzi growth-1: blocks T. cruzi growth in NIH3T3 culture; T. cruzi beta-gal in NIH3T3, GalScreen luminescence, 90 h; inhibition, % at 8.34 µM; 77,000 compounds, 5.9% hits; AID 624255;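 active means mean inhibition above about 93%, with at least 55% of replicates each passing it, limit read from the data, passing the limit was not always enough; inconclusive means only one of those two conditions holds; inactive means neither condition holds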
# T cruzi growth-2: inhibitors of T. cruzi proliferation; shares compounds with T cruzi growth-1; T. cruzi beta-gal in NIH3T3, GalScreen luminescence, 90 h; inhibition, % at 8.35 µM; 5,600 compounds, 72% hits;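 active means mean replicate inhibition above about 95% and at least 55% of replicates individually reaching it, limit read from the data; inconclusive means only one of the two criteria is met; inactive means neither criterion is met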
# T cruzi growth-3: Trypanosoma cruzi proliferation inhibition. shares compounds with T cruzi growth-1. T. cruzi beta-gal in NIH3T3, GalScreen luminescence, 90 h. inhibition, % at 2.09 µM. 5,600 compounds, 21% hits;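 active means mean inhibition above about 95%, with at least 55% of replicates also reaching it, limit read from the data; inconclusive means meets just one of the two conditions; inactive means meets neither condition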
# NIH3T3 tox: cytotoxicity in mouse NIH/3T3 fibroblasts; shares compounds with T cruzi growth-1; NIH/3T3 viability, CellTiter-Glo ATP luminescence, 90 h; cytotoxicity (signal decrease), % at 8.35 µM; 5,600 compounds, 14% hits;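 active means mean signal decrease across replicates above about 35% based on untreated-well scatter, with enough replicates individually passing, limit read from the data; inconclusive means no rule stated though some were filed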
# 3T3 cytotox 2: cytotoxicity in mouse NIH/3T3 fibroblasts; shares compounds with T cruzi growth-1; NIH/3T3 viability, CellTiter-Glo ATP luminescence, 90 h; inhibition, % at 24.9 µM; 5,600 compounds, 56% hits;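 active means mean loss of cell viability signal at or above a set limit, and enough replicates individually reaching it; inconclusive means meets only the mean limit or only the replicate share; inactive means meets neither condition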
# Numbers stand for hits; – = inactive; ? = inconclusive; · = no result shown.
SMILES,IDH1 R132H inh,GASC1 inh,T cruzi growth-1,T cruzi growth-2,T cruzi growth-3,NIH3T3 tox,3T3 cytotox 2
COc1cccc(S(=O)(=O)N2CCCCN3[C@H](CO)[C@H](c4ccc(-c5cncnc5)cc4)[C@@H]3C2)c1,·,–,–,·,·,·,·
O=C(C[C@H]1CC[C@@H]2[C@H](COC[C@H](O)CN2Cc2ccccc2)O1)N1CCOCC1,·,–,123,–,–,–,–
O=C(c1cccc(F)c1)N1CCCCN2[C@H](CO)[C@H](c3ccc(-c4cncnc4)cc3)[C@@H]2C1,·,–,–,·,·,·,·
CN(C)C(=O)c1ccc(-c2ccc3c(c2)[C@H]2[C@H](CCN2C(=O)c2ccc4c(c2)OCO4)[C@@H](CO)N3)cc1,·,–,101,105,–,–,–
O=S(=O)(c1ccccc1F)N1CC[C@@H]2[C@@H](CO)Nc3ccc(-c4cccc(F)c4)cc3[C@@H]21,·,–,–,·,·,·,·
C[C@H]1CN([C@@H](C)CO)S(=O)(=O)c2ccc(-c3cccc(F)c3)cc2O[C@H]1CN(C)C(=O)Nc1cc(F)ccc1F,–,–,112,105,102,63,42
C[C@@H]1CCCCO[C@@H](CN(C)Cc2ccncc2)[C@H](C)CN([C@@H](C)CO)C(=O)c2cc(NC(=O)Nc3cccc4ccccc34)ccc2O1,·,–,–,·,·,·,·
CN1c2ccc(-c3ccccc3)cc2[C@H]2[C@H](CCN2C(=O)c2ccncc2)[C@H]1CO,·,–,103,107,–,–,–
Cc1cccc(C)c1NC(=O)CSc1nc(-c2ccccc2)c(-c2ccccc2)[nH]1,–,·,·,·,·,·,·
COc1cccc(NC(=O)CSc2nnc(-c3ccc(Cl)cc3)n2-c2cccc(C)c2)c1,–,·,·,·,·,·,·
COCC#Cc1ccc2c(c1)O[C@H](CN(C)Cc1ccccc1F)[C@H](C)CN([C@@H](C)CO)S2(=O)=O,–,–,–,·,·,·,·
Cc1ccc(-c2ccc3c(c2)O[C@H](CN(C)Cc2ccncc2)[C@@H](C)CN([C@@H](C)CO)S3(=O)=O)cc1,–,–,124,103,104,69,103
COc1ccccc1-c1cn(CC[C@H]2CC[C@H](NC(=O)NC(C)C)[C@H](CO)O2)nn1,?,?,–,·,·,·,·
C[C@H](CO)N1C[C@H](C)[C@H](CN(C)Cc2ccc3c(c2)OCO3)Oc2ccc(NC(=O)Cc3ccccc3)cc2CC1=O,–,–,106,–,–,–,–
Cc1ccc(S(=O)(=O)N(C)C[C@@H]2OCCCC[C@@H](C)Oc3ccc(NC(=O)Nc4ccccc4)cc3C(=O)N([C@H](C)CO)C[C@@H]2C)cc1,·,–,–,·,·,·,·
CC(=O)Nc1ccc(NC(=O)C(NC(=O)c2ccco2)C(C)C)cc1 (centres undefined),–,·,·,·,·,·,·
COCC#Cc1ccc([C@H]2[C@@H](CO)N3CCCCN(Cc4cccnc4)C[C@H]23)cc1,·,–,100.4,96.3,–,–,–
Cc1cccc(-c2ccc([C@@H]3[C@H]4CN(S(=O)(=O)c5cccs5)CCCCN4[C@H]3CO)cc2)c1,·,–,98,107,–,–,60
C[C@H]1CCCCO[C@H](CN(C)S(=O)(=O)c2ccccc2)[C@@H](C)CN([C@@H](C)CO)C(=O)c2cc(NC(=O)Nc3ccc(C(F)(F)F)cc3)ccc2O1,–,–,?,109.4,116.6,–,–
C[C@@H]1CN([C@@H](C)CO)S(=O)(=O)c2ccc(-c3ccc(C#N)cc3)cc2O[C@H]1CN(C)Cc1cccc(F)c1,·,–,·,·,·,·,·
C[C@@H]1CN([C@@H](C)CO)S(=O)(=O)c2ccc(C3=CCCCC3)cc2O[C@H]1CN(C)Cc1ccccc1F,·,–,·,·,·,·,·
COC(=O)c1ccc(NC(=O)CSc2nnc(-c3ccccc3)n2-c2ccccc2)cc1,–,·,·,·,·,·,·
C[C@@H]1CN([C@H](C)CO)C(=O)c2cccc(NC(=O)C3CCCCC3)c2O[C@H]1CN(C)C(=O)Nc1ccc(F)cc1,–,–,–,·,·,·,·
CCC(=O)N1CCN(c2ccc(Cl)cc2NC(=O)COc2cc(C)cc(C)c2)CC1,–,·,·,·,·,·,·
COc1ccc(C)cc1S(=O)(=O)NCCO,–,·,·,·,·,·,·
C[C@@H]1CN([C@@H](C)CO)C(=O)c2cc(C3=CCCC3)cnc2O[C@@H]1CN(C)Cc1cccc(F)c1,–,–,?,110,–,–,–
